Assay results reported in ChEMBL document CHEMBL4138284, “Biomimetic Stereoselective Sulfa-Michael Addition Leads to Platensimycin and Platencin Sulfur Analogues against Methicillin-Resistant Staphylococcus aureus” (J Nat Prod, 2018).
In brackets after ≈: the same amount, converted by molar mass.

Key:
Type in all cases: functional
Staphylococcus aureus [1] = assay: Antibacterial activity against Staphylococcus aureus ATCC 29213 incubated overnight by agar dilution method
Procedure, shortened: (§1)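 MIC by agar dilution. Strains were grown overnight in LB broth and diluted, then about 10^4 CFU (2 μL spots) were spotted onto LB agar plates containing test compound at 0.5 to 8 μg mL−1 agar. Plates were incubated overnight at 37 °C and inspected for growth. Clinical MSSA and MRSA isolates came from local hospitals.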

Staphylococcus aureus [2] = assay: Antibacterial activity against methicillin-resistant Staphylococcus aureus isolate 8 incubated overnight by agar dilution method; procedure, shortened: as §1
Staphylococcus aureus [3] = assay: Antibacterial activity against methicillin-sensitive Staphylococcus aureus isolate 4 incubated overnight by agar dilution method; procedure, shortened: as §1
Staphylococcus aureus [4] = assay: Antibacterial activity against methicillin-resistant Staphylococcus aureus isolate 11 incubated overnight by agar dilution method; procedure, shortened: as §1
Staphylococcus aureus [5] = assay: Antibacterial activity against methicillin-resistant Staphylococcus aureus isolate 10 incubated overnight by agar dilution method; procedure, shortened: as §1
Staphylococcus aureus [6] = assay: Antibacterial activity against methicillin-resistant Staphylococcus aureus isolate 5 incubated overnight by agar dilution method; procedure, shortened: as §1
Staphylococcus aureus [7] = assay: Antibacterial activity against methicillin-sensitive Staphylococcus aureus isolate 3 incubated overnight by agar dilution method; procedure, shortened: as §1
Staphylococcus aureus [8] = assay: Antibacterial activity against methicillin-resistant Staphylococcus aureus isolate 9 incubated overnight by agar dilution method; procedure, shortened: as §1
Staphylococcus aureus [9] = assay: Antibacterial activity against methicillin-resistant Staphylococcus aureus isolate 7 incubated overnight by agar dilution method; procedure, shortened: as §1
Staphylococcus aureus [10] = assay: Antibacterial activity against methicillin-resistant Staphylococcus aureus isolate 6 incubated overnight by agar dilution method; procedure, shortened: as §1
Staphylococcus aureus [11] = assay: Antibacterial activity against methicillin-sensitive Staphylococcus aureus isolate 2 incubated overnight by agar dilution method; procedure, shortened: as §1
Staphylococcus aureus [12] = assay: Antibacterial activity against methicillin-sensitive Staphylococcus aureus isolate 1 incubated overnight by agar dilution method; procedure, shortened: as §1

SMILES	MIC (Staphylococcus aureus [1]) [µg/mL]	MIC (Staphylococcus aureus [2]) [µg/mL]	MIC (Staphylococcus aureus [3]) [µg/mL]	MIC (Staphylococcus aureus [4]) [µg/mL]	MIC (Staphylococcus aureus [5]) [µg/mL]	MIC (Staphylococcus aureus [6]) [µg/mL]	MIC (Staphylococcus aureus [7]) [µg/mL]	MIC (Staphylococcus aureus [8]) [µg/mL]	MIC (Staphylococcus aureus [9]) [µg/mL]	MIC (Staphylococcus aureus [10]) [µg/mL]	MIC (Staphylococcus aureus [11]) [µg/mL]	MIC (Staphylococcus aureus [12]) [µg/mL]
C=C1C[C@@]23CCC1C[C@@H]2[C@](C)(CCC(=O)Nc1c(O)ccc(C(=O)O)c1O)C(=O)C[C@@H]3SC(=O)Cc1ccc(F)cc1 (single isomer, unassigned)	4 (≈ 6.71 µM)	1 (≈ 1.68 µM)	0.5 (≈ 0.839 µM)	4 (≈ 6.71 µM)	1 (≈ 1.68 µM)	2 (≈ 3.36 µM)	1 (≈ 1.68 µM)	1 (≈ 1.68 µM)	4 (≈ 6.71 µM)	2 (≈ 3.36 µM)	1 (≈ 1.68 µM)	1 (≈ 1.68 µM)
C[C@]12C[C@]34C[C@@H]1C[C@H](O2)[C@H]3[C@](C)(CCC(=O)Nc1c(O)ccc(C(=O)O)c1O)C(=O)C[C@@H]4SC(=O)c1cc(F)cc(F)c1	2 (≈ 3.25 µM)	2 (≈ 3.25 µM)	2 (≈ 3.25 µM)		2 (≈ 3.25 µM)	2 (≈ 3.25 µM)	2 (≈ 3.25 µM)	2 (≈ 3.25 µM)	2 (≈ 3.25 µM)	1 (≈ 1.62 µM)	1 (≈ 1.62 µM)	1 (≈ 1.62 µM)
Cc1ccc(S[C@H]2CC(=O)[C@@](C)(CCC(=O)Nc3c(O)ccc(C(=O)O)c3O)[C@@H]3[C@@H]4C[C@H]5C[C@]23C[C@]5(C)O4)cc1	4 (≈ 7.07 µM)	2 (≈ 3.54 µM)	2 (≈ 3.54 µM)	2 (≈ 3.54 µM)	2 (≈ 3.54 µM)	4 (≈ 7.07 µM)	2 (≈ 3.54 µM)	2 (≈ 3.54 µM)	4 (≈ 7.07 µM)	2 (≈ 3.54 µM)	2 (≈ 3.54 µM)	2 (≈ 3.54 µM)
C[C@]12C[C@]34C[C@@H]1C[C@H](O2)[C@H]3[C@](C)(CCC(=O)Nc1c(O)ccc(C(=O)O)c1O)C(=O)C[C@@H]4SC(=O)c1ccc(F)cc1	1 (≈ 1.67 µM)	2 (≈ 3.35 µM)	1 (≈ 1.67 µM)	2 (≈ 3.35 µM)	1 (≈ 1.67 µM)	2 (≈ 3.35 µM)	1 (≈ 1.67 µM)	1 (≈ 1.67 µM)	1 (≈ 1.67 µM)	1 (≈ 1.67 µM)	1 (≈ 1.67 µM)	1 (≈ 1.67 µM)
C=C1C[C@@]23CCC1C[C@@H]2[C@](C)(CCC(=O)Nc1c(O)ccc(C(=O)O)c1O)C(=O)C[C@@H]3Sc1ccc(C)cc1 (single isomer, unassigned)	2 (≈ 3.64 µM)	1 (≈ 1.82 µM)	0.5 (≈ 0.91 µM)	2 (≈ 3.64 µM)	1 (≈ 1.82 µM)	2 (≈ 3.64 µM)	0.5 (≈ 0.91 µM)	1 (≈ 1.82 µM)	2 (≈ 3.64 µM)	1 (≈ 1.82 µM)	0.5 (≈ 0.91 µM)	1 (≈ 1.82 µM)
C[C@]12C[C@]34C[C@@H]1C[C@H](O2)[C@H]3[C@](C)(CCC(=O)Nc1c(O)ccc(C(=O)O)c1O)C(=O)C[C@@H]4SC(=O)c1ccc(C(F)(F)F)cc1	1 (≈ 1.54 µM)	1 (≈ 1.54 µM)	1 (≈ 1.54 µM)	2 (≈ 3.09 µM)	1 (≈ 1.54 µM)	2 (≈ 3.09 µM)	1 (≈ 1.54 µM)	1 (≈ 1.54 µM)	2 (≈ 3.09 µM)	1 (≈ 1.54 µM)	1 (≈ 1.54 µM)	0.5 (≈ 0.772 µM)
C[C@]12C[C@]34C[C@@H]1C[C@H](O2)[C@H]3[C@](C)(CCC(=O)Nc1c(O)ccc(C(=O)O)c1O)C(=O)C[C@@H]4SC(=O)c1ccc(Cl)cc1	1 (≈ 1.63 µM)	1 (≈ 1.63 µM)	1 (≈ 1.63 µM)	2 (≈ 3.26 µM)	1 (≈ 1.63 µM)	1 (≈ 1.63 µM)	1 (≈ 1.63 µM)	1 (≈ 1.63 µM)	1 (≈ 1.63 µM)	1 (≈ 1.63 µM)	1 (≈ 1.63 µM)	1 (≈ 1.63 µM)
C[C@]12C[C@]34C[C@@H]1C[C@H](O2)[C@H]3[C@](C)(CCC(=O)Nc1c(O)ccc(C(=O)O)c1O)C(=O)C[C@@H]4SC(=O)c1ccc([N+](=O)[O-])cc1	1 (≈ 1.6 µM)	1 (≈ 1.6 µM)	1 (≈ 1.6 µM)	8 (≈ 12.8 µM)	1 (≈ 1.6 µM)	2 (≈ 3.2 µM)	1 (≈ 1.6 µM)	1 (≈ 1.6 µM)	2 (≈ 3.2 µM)	1 (≈ 1.6 µM)	1 (≈ 1.6 µM)	1 (≈ 1.6 µM)
C=C1C[C@@]23C=CC(=O)[C@@](C)(CCC(=O)Nc4c(O)ccc(C(=O)O)c4O)[C@@H]2C[C@@H]1CC3 [PLATENCIN]	1 (≈ 2.35 µM)	1 (≈ 2.35 µM)	1 (≈ 2.35 µM)	1 (≈ 2.35 µM)	1 (≈ 2.35 µM)	1 (≈ 2.35 µM)	1 (≈ 2.35 µM)	1 (≈ 2.35 µM)	1 (≈ 2.35 µM)	1 (≈ 2.35 µM)	1 (≈ 2.35 µM)	1 (≈ 2.35 µM)
C[C@]12C[C@]34C[C@@H]1C[C@H](O2)[C@H]3[C@](C)(CCC(=O)Nc1c(O)ccc(C(=O)O)c1O)C(=O)C[C@@H]4SC(=O)c1cc(C(F)(F)F)cc(C(F)(F)F)c1	1 (≈ 1.4 µM)	1 (≈ 1.4 µM)	1 (≈ 1.4 µM)		1 (≈ 1.4 µM)	1 (≈ 1.4 µM)	1 (≈ 1.4 µM)	1 (≈ 1.4 µM)	2 (≈ 2.79 µM)	1 (≈ 1.4 µM)	1 (≈ 1.4 µM)	1 (≈ 1.4 µM)
C[C@]12C[C@]34C[C@@H]1C[C@H](O2)[C@H]3[C@](C)(CCC(=O)Nc1c(O)ccc(C(=O)O)c1O)C(=O)C[C@@H]4SC(=O)c1ccccc1F	1 (≈ 1.67 µM)	1 (≈ 1.67 µM)	1 (≈ 1.67 µM)	2 (≈ 3.35 µM)	1 (≈ 1.67 µM)	2 (≈ 3.35 µM)	1 (≈ 1.67 µM)	1 (≈ 1.67 µM)	2 (≈ 3.35 µM)	1 (≈ 1.67 µM)	1 (≈ 1.67 µM)	1 (≈ 1.67 µM)
C[C@]12C[C@]34C[C@@H]1C[C@H](O2)[C@H]3[C@](C)(CCC(=O)Nc1c(O)ccc(C(=O)O)c1O)C(=O)C[C@@H]4SC(=O)Cc1ccc(F)cc1	2 (≈ 3.27 µM)	2 (≈ 3.27 µM)	1 (≈ 1.63 µM)	4 (≈ 6.54 µM)	2 (≈ 3.27 µM)	2 (≈ 3.27 µM)	2 (≈ 3.27 µM)	2 (≈ 3.27 µM)	4 (≈ 6.54 µM)	2 (≈ 3.27 µM)	1 (≈ 1.63 µM)	2 (≈ 3.27 µM)
C[C@]12C[C@]34C[C@@H]1C[C@H](O2)[C@H]3[C@](C)(CCC(=O)Nc1c(O)ccc(C(=O)O)c1O)C(=O)C[C@@H]4SC(=O)c1ccc(Br)cc1	1 (≈ 1.52 µM)	1 (≈ 1.52 µM)	1 (≈ 1.52 µM)	2 (≈ 3.04 µM)	1 (≈ 1.52 µM)	2 (≈ 3.04 µM)	1 (≈ 1.52 µM)	1 (≈ 1.52 µM)	1 (≈ 1.52 µM)	1 (≈ 1.52 µM)	1 (≈ 1.52 µM)	1 (≈ 1.52 µM)
Cc1ccc(C(=O)S[C@H]2CC(=O)[C@@](C)(CCC(=O)Nc3c(O)ccc(C(=O)O)c3O)[C@@H]3[C@@H]4C[C@H]5C[C@]23C[C@]5(C)O4)cc1	1 (≈ 1.68 µM)	1 (≈ 1.68 µM)	1 (≈ 1.68 µM)	2 (≈ 3.37 µM)	1 (≈ 1.68 µM)	2 (≈ 3.37 µM)	1 (≈ 1.68 µM)	1 (≈ 1.68 µM)	2 (≈ 3.37 µM)	1 (≈ 1.68 µM)	1 (≈ 1.68 µM)	1 (≈ 1.68 µM)
C[C@]12C[C@]34C[C@@H]1C[C@H](O2)[C@H]3[C@](C)(CCC(=O)Nc1c(O)ccc(C(=O)O)c1O)C(=O)C[C@@H]4SC(=O)c1cccs1	2 (≈ 3.41 µM)	2 (≈ 3.41 µM)	1 (≈ 1.71 µM)	1 (≈ 1.71 µM)	1 (≈ 1.71 µM)	2 (≈ 3.41 µM)	1 (≈ 1.71 µM)	1 (≈ 1.71 µM)	8 (≈ 13.7 µM)	2 (≈ 3.41 µM)	1 (≈ 1.71 µM)	1 (≈ 1.71 µM)
